Experimental data published in ChEMBL document CHEMBL4196174, “Discovery of Indole Derivatives as Novel and Potent Dengue Virus Inhibitors” (J Med Chem, 2018).
≈ marks a conversion by molar mass, not a printed value.

Legend:
dengue virus type 2 = test: Antiviral activity against Dengue virus 2 Rega infected in African green monkey Vero cells assessed as reduction in viral yield after 4 days by qRT-PCR analysis; format: functional, organism-based
Method in brief: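 Virus yield reduction in Vero cells (seeded 5×10^4/well). Next day infected with DENV (MOI 0.01) in assay medium (MEM, 2% FBS, 0.075% bicarbonate, 2 mM L-glutamine). After 1 h, input virus was removed and cells rinsed 3 times. Medium with 3- or 5-fold compound serial dilutions was then added. Incubation was 4 days (DENV-2, DENV-4) or 7 days (DENV-1, DENV-3). Supernatant viral RNA was measured by RT-qPCR, and EC50 obtained by logarithmic interpolation.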

[1] = (§1) Cytotoxicity against African green monkey Vero cells assessed as cell growth inhibition after 4 days by MTS/PMS method; format: cell-based; settings: chlorocebus sabaeus, Vero cells
Method in brief: (§2)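 Cytotoxicity run as in the yield assay, but without virus. Vero cells (5×10^4/well) were exposed to 3- or 5-fold serial dilutions in MEM with 2% FBS. Viability was read by the MTS/PMS colorimetric method. CC50 was derived by logarithmic interpolation.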

Salmonella typhimurium [2] = test: Mutagenicity in Salmonella typhimurium in absence of human liver S9 fraction by Ames test; format: toxicity, organism-based; settings: salmonella enterica subsp. enterica serovar typhimurium
Salmonella typhimurium [3] = test: Mutagenicity in Salmonella typhimurium in presence of human liver S9 fraction by Ames test; format: toxicity, organism-based; settings: salmonella enterica subsp. enterica serovar typhimurium
[4] = Drug metabolism in human liver microsomes after 15 mins; format: ADME, microsome; settings: for metabolised at 0.25 h: liver microsomes, read-out: Drug metabolism
Method in brief: (§3)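 Percentage of compound metabolized after 15 min incubation with human or rat liver microsomes.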

[5] = Solubility of the compound in DMSO solution at pH 7.4; format: physicochemical
Method in brief: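 Solubility measured at pH 7.4, starting from a DMSO solution.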

[6] = Drug metabolism in rat liver microsomes after 15 mins; format: ADME, microsome; settings: for metabolised at 0.25 h: liver microsomes, read-out: Drug metabolism; method in brief: as §3
Vero = test: as §1; format: cell-based; settings: chlorocebus sabaeus, vero, 96 h; method in brief: as §2

EC50 (dengue virus type 2; Dengue virus, Rega, Vero, 96 h) [µM]	SMILES	CC50 at 96 h [1] [µM]	further results
3.3	COc1nc(NC(C(=O)c2c[nH]c3ccccc23)c2ccccc2)ns1 (stereo not given)	90	–
0.018	CCOc1cc(NC(C(=O)c2c[nH]c3ccccc23)c2ccccc2)cc(OC)c1 (stereo not given)	13	–
0.028	COc1cccc(NC(C(=O)c2c[nH]c3ccccc23)c2cc3ccccn3n2)c1 (stereo not given)	26	–
15	O=C(c1c[nH]c2ccccc12)C(NC1CCCC1)c1ccccc1 (stereo not given)	86	–
0.106	COc1cc(NC(C(=O)c2c[nH]c3ccc(CO)cc23)c2ccccc2)cc(OC)c1 (stereo not given)	65	–
0.013	COc1cccc(NC(C(=O)c2c[nH]c3cc(Cl)ccc23)c2ccccc2)c1 (stereo not given)	13	–
1.7	O=C(c1c[nH]c2ccccc12)C(Nc1cc(F)cc(F)c1)c1ccccc1 (stereo not given)	23	–
0.043	COc1cccc(NC(C(=O)c2c[nH]c3cc(OC)ccc23)c2ccccc2)c1 (stereo not given)	13	–
0.134	COc1cccc(NC(C(=O)c2c[nH]c3ccccc23)c2ccsc2)c1 (stereo not given)	15	–
1.7	COc1cc(NC(C(=O)c2c[nH]c3ccccc23)c2ccccc2)cc(OCCN(C)C)c1 (stereo not given)	13	–
0.073	COc1cccc(NC(C(=O)c2c[nH]c3ccccc23)c2ccccc2)c1 (stereo not given)	18	Activity (Salmonella typhimurium [2]): Non-Toxic; Activity (Salmonella typhimurium [3]): Non-Toxic
0.269	COc1cccc(NC(C(=O)c2c[nH]c3ccccc23)c2cccc(C)c2)c1 (stereo not given)	20	–
0.004	COc1cc(NC(C(=O)c2c[nH]c3ccccc23)c2ccc(F)cc2)cc(OC)c1 (stereo not given)	13	–
0.181	COc1cc(NC(C(=O)c2c[nH]c3ccc(CCO)cc23)c2ccccc2)cc(OC)c1 (stereo not given)	56	–
0.024	COc1cccc(NC(C(=O)c2c[nH]c3cccc(Cl)c23)c2ccccc2)c1 (stereo not given)	18	–
0.065	COc1cc(CO)cc(NC(C(=O)c2c[nH]c3ccccc23)c2ccccc2)c1 (stereo not given)	71	metabolised at 0.25 h [4]: 18%; solubility ([5]; read-out: solubility): 50 µM (≈ 19.3 µg/mL); metabolised at 0.25 h [6]: 85%
6.3	COc1ccnc(NC(C(=O)c2c[nH]c3ccccc23)c2ccccc2)c1 (stereo not given)	95	–
1.2	COc1cccc(NC(C(=O)c2c[nH]c3ccccc23)c2ccc3nccnc3c2)c1 (stereo not given)	19	–
6.1	O=C(c1c[nH]c2ccccc12)C(Nc1ccc2[nH]c(=O)oc2c1)c1ccccc1 (stereo not given)	15	–
0.041	COc1cccc(NC(C(=O)c2c[nH]c3ccccc23)c2ccc(C#N)cc2)c1 (stereo not given)	14	–
0.288	COc1cc(NC(C(=O)c2c[nH]c3cccc(CO)c23)c2ccccc2)cc(OC)c1 (stereo not given)	71	–
0.051	COc1cccc(NC(C(=O)c2c[nH]c3c(C)cccc23)c2ccccc2)c1 (stereo not given)	> 135	–
0.138	COc1cccc(NC(C(=O)c2c[nH]c3ccccc23)c2ccncc2)c1 (stereo not given)	16	–
1.4	COc1cc(NC(C(=O)c2c[nH]c3cccc(CCCO)c23)c2ccccc2)cc(OC)c1 (stereo not given)	55	–
0.02	COc1cc(F)cc(NC(C(=O)c2c[nH]c3ccccc23)c2ccccc2)c1 (stereo not given)	22	–
2.1	N#Cc1cccc(NC(C(=O)c2c[nH]c3ccccc23)c2ccccc2)c1 (stereo not given)	14	–
0.085	COc1cc(NC(C(=O)c2c[nH]c3ccccc23)c2ccccc2)cc(OCCCO)c1 (stereo not given)	50	metabolised at 0.25 h [4]: 8%; solubility ([5]; read-out: solubility): 30 µM (≈ 12.9 µg/mL); metabolised at 0.25 h [6]: 67%

EC50 (dengue virus type 2; Dengue virus, Rega, Vero, 96 h) [µM]	SMILES	CC50 at 96 h [1] [µM]	further results
0.096	COc1cccc(NC(C(=O)c2c[nH]c3ccccc23)c2ccccc2C)c1 (stereo not given)	14	–
0.138	COc1cccc(NC(C(=O)c2c[nH]c3ccccc23)c2cccnc2)c1 (stereo not given)	71	–
0.034	COc1cccc(NC(C(=O)c2c[nH]c3ccc(F)cc23)c2ccccc2)c1 (stereo not given)	13	–
0.122	COc1cccc(NC(C(=O)c2c[nH]c3cccc(F)c23)c2ccccc2)c1 (stereo not given)	21	–
2.5	COc1ccc(OC)c(NC(C(=O)c2c[nH]c3ccccc23)c2ccccc2)c1 (stereo not given)	15	–
2.4	O=C(c1c[nH]c2ccccc12)C(Nc1cccc(F)c1)c1ccccc1 (stereo not given)	12	–
6.5	CS(=O)(=O)c1cccc(NC(C(=O)c2c[nH]c3ccccc23)c2ccccc2)c1 (stereo not given)	65	–
0.837	COc1cccc(NC(C(=O)c2c[nH]c3ccccc23)c2cnccn2)c1 (stereo not given)	65	–
0.073	COc1cccc(NC(C(=O)c2c[nH]c3ccccc23)c2ccc(C)nc2)c1 (stereo not given)	73	–
0.484	COc1cncc(NC(C(=O)c2c[nH]c3ccccc23)c2ccccc2)n1 (stereo not given)	68	–
0.013	COc1cc(NC(C(=O)c2c[nH]c3ccccc23)c2ccc(F)cc2)cc(OCCO)c1 (stereo not given)	46	metabolised at 0.25 h [4]: 7%; solubility ([5]; read-out: solubility): 27 µM (≈ 11.7 µg/mL); metabolised at 0.25 h [6]: 23%
0.022	COc1cccc(NC(C(=O)c2c[nH]c3ccccc23)c2ccc(C)cc2)c1 (stereo not given)	20	–
0.59	COc1cccc(NC(C(=O)c2c[nH]c3ccccc23)c2cc(C)on2)c1 (stereo not given)	50	–
0.045	COc1cccc(NC(C(=O)c2c[nH]c3cc(F)ccc23)c2ccccc2)c1 (stereo not given)	15	–
0.057	COc1cccc(NC(C(=O)c2c[nH]c3c(F)cccc23)c2ccccc2)c1 (stereo not given)	14	–
0.297	COc1cccc(NC(C(=O)c2c[nH]c3ccccc23)c2ccco2)c1 (stereo not given)	16	–
0.926	O=C(c1c[nH]c2ccccc12)C(Nc1cccc(OC(F)(F)F)c1)c1ccccc1 (stereo not given)	5	–
4.2	COc1cccc(NC(C(=O)c2c[nH]c3ccccc23)c2ccccc2)c1OC (stereo not given)	> 129	–
0.025	COc1cccc(NC(C(=O)c2c[nH]c3ccccc23)c2ccc(F)cc2)c1 (stereo not given)	14	–
1.6	COc1cccc(NC(C(=O)c2c[nH]c3ccccc23)c2ccc(S(C)(=O)=O)cc2)c1 (stereo not given)	> 115	–
0.391	COc1cccc(NC(C(=O)c2c[nH]c3ccccc23)c2cncnc2)c1 (stereo not given)	100	–
0.406	COc1cc(NC(C(=O)c2c[nH]c3c(CCS(C)(=O)=O)cccc23)c2ccccc2)cc(OC)c1 (stereo not given)	> 102	–
0.288	COc1cccc(NC(C(=O)c2c[nH]c3ccccc23)c2ccccc2)n1 (stereo not given)	16	–
5	O=C(c1c[nH]c2ccccc12)C(Nc1cccnc1)c1ccccc1 (stereo not given)	54	–
–	COc1cc(NC(C(=O)c2c[nH]c3ccccc23)c2ccccc2)cc(OCCO)c1 (racemic)	–	Drug metabolism ([4]; microsomes, 0.25 h): 13%; solubility [5]: 60 µM (≈ 25 µg/mL); EC50 (dengue virus type 2; vero): 0.059 µM; CC50 (Vero): 47 µM; Drug metabolism ([6]; microsomes, 0.25 h): 37%
–	COc1cc(NC(C(=O)c2c[nH]c3ccccc23)c2ccccc2)cc(OCCO)c1 (single isomer, unassigned; (-))	–	EC50 (dengue virus type 2; vero): 0.456 µM; CC50 (Vero): 77 µM
